In data set [1] the target is T1, human wild-type CFTR (Homo sapiens, UniProt P13569). As to the kind of experiment: Fluorescence plate reader assay of CFTR function. The class given is cell-based. To be noted: for CFTR activation activity (in words): plate reader assay, structure-activity discussion. An outline of the steps: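 FRT cells stably coexpressing human wild-type CFTR and YFP-H148Q, grown near-confluent in 96-well plates. Washed with PBS, then 10 min in PBS with test compound plus 125 nM forskolin. YFP fluorescence read in single wells for 2 s baseline and 12 s after adding iodide solution (final 140 mM). Iodide influx rates give concentration–response curves; EC50 reported as mean ± SEM.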
T1 sequence (P13569 whole entry): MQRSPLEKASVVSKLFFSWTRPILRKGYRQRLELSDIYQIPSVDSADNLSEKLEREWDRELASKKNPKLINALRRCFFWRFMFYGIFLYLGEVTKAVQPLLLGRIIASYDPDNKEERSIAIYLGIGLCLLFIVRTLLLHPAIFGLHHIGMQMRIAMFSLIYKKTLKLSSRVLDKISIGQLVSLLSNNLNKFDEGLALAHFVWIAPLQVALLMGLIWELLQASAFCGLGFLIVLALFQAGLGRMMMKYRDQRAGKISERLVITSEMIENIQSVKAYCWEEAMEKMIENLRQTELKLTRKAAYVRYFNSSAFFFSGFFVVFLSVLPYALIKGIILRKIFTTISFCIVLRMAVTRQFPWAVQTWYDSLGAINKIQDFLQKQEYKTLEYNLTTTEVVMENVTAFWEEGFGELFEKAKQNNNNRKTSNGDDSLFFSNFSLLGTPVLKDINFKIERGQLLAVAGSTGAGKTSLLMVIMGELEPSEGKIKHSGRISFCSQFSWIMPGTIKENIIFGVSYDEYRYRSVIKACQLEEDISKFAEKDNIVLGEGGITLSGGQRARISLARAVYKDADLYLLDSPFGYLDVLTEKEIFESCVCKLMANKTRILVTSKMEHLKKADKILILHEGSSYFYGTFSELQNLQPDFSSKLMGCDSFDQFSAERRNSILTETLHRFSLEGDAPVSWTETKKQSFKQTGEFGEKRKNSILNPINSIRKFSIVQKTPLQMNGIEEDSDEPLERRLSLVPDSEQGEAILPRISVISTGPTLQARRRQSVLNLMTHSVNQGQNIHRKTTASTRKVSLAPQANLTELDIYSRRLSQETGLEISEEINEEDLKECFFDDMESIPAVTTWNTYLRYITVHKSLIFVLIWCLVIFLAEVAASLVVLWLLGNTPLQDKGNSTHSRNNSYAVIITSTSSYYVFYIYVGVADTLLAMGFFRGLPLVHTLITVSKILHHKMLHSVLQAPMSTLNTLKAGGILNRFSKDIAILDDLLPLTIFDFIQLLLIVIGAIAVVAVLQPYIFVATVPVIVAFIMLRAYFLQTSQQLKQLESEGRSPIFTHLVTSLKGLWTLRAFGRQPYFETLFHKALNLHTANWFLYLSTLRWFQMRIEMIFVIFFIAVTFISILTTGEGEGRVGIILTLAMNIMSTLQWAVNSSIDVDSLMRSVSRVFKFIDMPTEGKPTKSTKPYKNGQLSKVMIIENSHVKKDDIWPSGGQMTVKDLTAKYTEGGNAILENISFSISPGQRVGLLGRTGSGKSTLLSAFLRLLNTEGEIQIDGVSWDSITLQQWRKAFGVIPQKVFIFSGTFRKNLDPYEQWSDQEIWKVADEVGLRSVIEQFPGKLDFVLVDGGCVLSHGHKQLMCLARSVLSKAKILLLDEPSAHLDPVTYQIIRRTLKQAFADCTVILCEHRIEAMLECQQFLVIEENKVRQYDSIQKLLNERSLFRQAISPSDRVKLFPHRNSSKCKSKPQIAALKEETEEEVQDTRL

Data set [2] has as its target T1, human wild-type CFTR. As to the kind of experiment: Short-circuit current measurement in CFTR-expressing FRT cells. Format: cell-based. Conditions: data not shown.
Another data set concerns the target T2, TMEM16A (Homo sapiens, UniProt Q5XXA6).
T2 sequence (Q5XXA6 1-986): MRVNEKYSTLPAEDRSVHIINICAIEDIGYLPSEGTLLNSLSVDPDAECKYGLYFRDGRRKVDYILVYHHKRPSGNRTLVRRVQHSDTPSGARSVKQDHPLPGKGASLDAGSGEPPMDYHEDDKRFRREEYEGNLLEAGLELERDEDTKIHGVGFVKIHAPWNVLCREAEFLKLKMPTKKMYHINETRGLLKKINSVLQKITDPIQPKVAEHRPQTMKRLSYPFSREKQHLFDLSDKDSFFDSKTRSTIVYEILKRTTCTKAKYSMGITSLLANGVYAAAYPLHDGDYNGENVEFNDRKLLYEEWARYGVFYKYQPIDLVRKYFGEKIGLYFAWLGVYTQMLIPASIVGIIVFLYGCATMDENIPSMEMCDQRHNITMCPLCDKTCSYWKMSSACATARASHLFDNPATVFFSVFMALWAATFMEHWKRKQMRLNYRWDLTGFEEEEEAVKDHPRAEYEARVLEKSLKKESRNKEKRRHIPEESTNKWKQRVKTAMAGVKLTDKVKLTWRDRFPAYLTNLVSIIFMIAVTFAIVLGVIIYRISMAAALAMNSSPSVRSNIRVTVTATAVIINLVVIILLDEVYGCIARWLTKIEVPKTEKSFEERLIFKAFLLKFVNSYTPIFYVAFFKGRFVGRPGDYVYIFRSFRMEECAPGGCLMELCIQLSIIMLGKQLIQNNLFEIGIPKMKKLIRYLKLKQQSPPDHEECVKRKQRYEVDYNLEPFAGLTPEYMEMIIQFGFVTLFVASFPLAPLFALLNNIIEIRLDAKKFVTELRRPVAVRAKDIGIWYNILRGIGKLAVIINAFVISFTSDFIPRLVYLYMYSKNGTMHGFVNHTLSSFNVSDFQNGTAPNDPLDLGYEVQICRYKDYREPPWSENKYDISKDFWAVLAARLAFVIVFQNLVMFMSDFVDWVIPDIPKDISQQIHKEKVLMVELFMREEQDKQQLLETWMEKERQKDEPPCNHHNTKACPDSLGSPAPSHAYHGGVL
Nature of the data set: TMEM16A activity in FRT cells expressing YFP. The class given is cell-based. To be noted: 10 μM. An outline of the steps: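 FRT cells coexpressing YFP and TMEM16A, tested with 10 μM test compound. Run like the YFP iodide-influx plate reader assay; iodide influx rate computed from fluorescence.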

The test system of data set [3] is loperamide-induced constipation in CD1 mice. As to the kind of experiment: Loperamide-induced mouse model of acute constipation. Conditions: oral, 1 h before loperamide, 3-h stool. Format: in vivo. A digest of the protocol: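 CD1 mice aged 8–10 weeks got test compound or vehicle orally 1 h before loperamide 0.3 mg/kg ip. Vehicle was saline with 5% DMSO and 10% Kolliphor HS 15. Mice kept in metabolic cages with free food and water; stool collected for 3 h. Total weight, pellet count and water content (wet vs dry weight) measured. Mean ± SEM; unpaired Student's t-test, P < 0.05.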

The subject of the next data set is cellular cAMP level. As to the kind of experiment: Cellular cAMP in FRT cells. Format: cell-based, rat. Conditions: 10 μM, 10 min, without or with 90 nM forskolin.
For data set [4], the system named is calcium-activated chloride channels in HT-29 cells. As to the kind of experiment: Non-TMEM16A CaCC activity in HT-29 cells expressing YFP. Conditions: 10 μM. Format: cell-based. A digest of the protocol:
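HT-29 cells expressing YFP used for non-TMEM16A calcium-activated chloride channel activity, with test compound at 10 μM. Iodide influx rate computed from YFP fluorescence.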

A further data set relates to cytoplasmic calcium. Nature of the data set: Cytoplasmic calcium by Fluo-4 fluorescence in FRT cells. Format: cell-based, rat. To be noted: 10 μM, 5 min pretreatment, 100 μM ATP.
Data set [5] can be described thus: In vitro hepatic microsomal metabolic stability. Format: in vitro ADME, human. To be noted: 60 min, hepatic microsomes, NADPH, 5 μM.
The test system of a further data set is mice. To be noted: cited from earlier work.

Entries after “also recorded” stand apart in the source; their conditions may differ.

With `COC(=O)c1ccc([N+](=O)[O-])c(-c2nc3ccccc3n(Cc3ccccc3)c2=O)c1` [1a, Methyl 3-(4-Benzyl-3-oxo-3,4-dihydroquinoxalin-2-yl)-4-nitrobenzoate], the “CFTR activation activity (in words)” value at human wild-type CFTR [1] is reported as “very low activity”.

For the molecule `O=C(O)c1ccc([N+](=O)[O-])c(-c2nc3ccccc3n(Cc3ccccc3)c2=O)c1` [1b, 3-(4-Benzyl-3-oxo-3,4-dihydroquinoxalin-2-yl)-4-nitrobenzoic Acid], the “CFTR activation activity (in words)” value at human wild-type CFTR [1] is “very low activity”.

Regarding `O=c1c(-c2cccc([N+](=O)[O-])c2)nc2ccccc2n1Cc1ccccc1` [1c, 1-Benzyl-3-(3-nitrophenyl)quinoxalin-2(1H)-one], on human wild-type CFTR [2], the “Potency in nonpermeabilized versus permeabilized CFTR-expressing FRT cells” value is reported as “similar”. The “Inhibition or activation of TMEM16A” value at TMEM16A is reported as “neither inhibited nor activated”. In data set [3], the “Stool weight, pellet number and hydration” value is “fully normalized”. In the data set with cellular cAMP level, the “Effect on cellular cAMP level” value was “did not affect”. Further, the “Increase in potency compared to 4” value at human wild-type CFTR [1] (CFTR activation potency relative to 4) is listed as roughly 10 fold. Further, in data set [4], the “Inhibition or activation of calcium-activated chloride channels” value is reported as “neither inhibited nor activated”. In the data set on cytoplasmic calcium, the “Effect on cytoplasmic calcium and ATP-stimulated calcium elevation” value is given as “nor did it elevate cytoplasmic calcium or inhibit the ATP-stimulated elevation in cytoplasmic calcium”. This molecule also yielded a Compound metabolized in data set [5] of less than 40%.

As to `O=c1c(-c2ccccc2[N+](=O)[O-])nc2ccccc2n1Cc1ccccc1` [1d, 1-Benzyl-3-(2-nitrophenyl)quinoxalin-2(1H)-one], the “CFTR activation activity (in words)” value on human wild-type CFTR [1] is on record as “reduced activity”.

`O=c1c(-c2ccc([N+](=O)[O-])cc2)nc2ccccc2n1Cc1ccccc1` [1e, 1-Benzyl-3-(4-nitrophenyl)quinoxalin-2(1H)-one]: the “CFTR activation activity (in words)” value at human wild-type CFTR [1] is given as “reduced activity”.

As for `O=c1c(-c2ccc(C(F)(F)F)cc2)nc2ccccc2n1Cc1ccccc1` [1f, 1-Benzyl-3-(4-(trifluoromethyl)phenyl)quinoxalin-2(1H)-one], the “CFTR activation activity (in words)” value on human wild-type CFTR [1] is “low activity”.

Consider `O=c1c(-c2cccc(Br)c2)nc2ccccc2n1Cc1ccccc1` [1g, 1-Benzyl-3-(3-bromophenyl)quinoxalin-2(1H)-one], for which the “CFTR activation activity (in words)” value at human wild-type CFTR [1] is recorded as “low activity”.

Take `O=c1c(-c2ccccc2)nc2ccccc2n1Cc1ccccc1` [1h, 1-Benzyl-3-phenylquinoxalin-2(1H)-one]: on human wild-type CFTR [1], the “CFTR activation activity (in words)” value is listed as “significantly lower activity”.

With `O=c1c(-c2ccc(F)c([N+](=O)[O-])c2)nc2ccccc2n1Cc1ccccc1` [1i, 1-Benzyl-3-(4-fluoro-3-nitrophenyl)quinoxalin-2(1H)-one], the “CFTR activation activity (in words)” value at human wild-type CFTR [1] was “reduced activity”.

As for `COC(=O)c1ccc(N)c(-c2nc3ccccc3n(Cc3ccccc3)c2=O)c1` [1j, Methyl 4-Amino-3-(4-benzyl-3-oxo-3,4-dihydroquinoxalin-2-yl)-benzoate], on human wild-type CFTR [1], the “CFTR activation activity (in words)” value is on record as “moderately potent”.

Turning to `Nc1ccc(C(=O)O)cc1-c1nc2ccccc2n(Cc2ccccc2)c1=O` [1k, 4-Amino-3-(4-benzyl-3-oxo-3,4-dihydroquinoxalin-2-yl)benzoic Acid], on human wild-type CFTR [1], the “CFTR activation activity (in words)” value was “inactive”.

For the molecule `N#Cc1cccc(-c2nc3ccccc3n(Cc3ccccc3)c2=O)c1` [1l, 3-(4-Benzyl-3-oxo-3,4-dihydroquinoxalin-2-yl)benzonitrile], on human wild-type CFTR [1], the “CFTR activation activity (in words)” value is “greatly reduced activity”.

With `O=c1c(-c2ccc3nonc3c2)nc2ccccc2n1Cc1ccccc1` [1m, 3-(Benzo[c][1,2,5]oxadiazol-5-yl)-1-benzylquinoxalin-2(1H)-one], the “CFTR activation activity (in words)” value at human wild-type CFTR [1] was “comparable potency to the nitro analog”.

For the molecule `O=c1c(-c2cccc([N+](=O)[O-])c2)nc2cc(Cl)ccc2n1Cc1ccccc1` [2b, 1-Benzyl-6-chloro-3-(3-nitrophenyl)quinoxalin-2(1H)-one], the “CFTR activation activity (in words)” value on human wild-type CFTR [1] was “good activity”.

Take `O=c1c(-c2cccc([N+](=O)[O-])c2)nc2cc(Cl)c(Cl)cc2n1Cc1ccccc1` [2d, 1-Benzyl-6,7-dichloro-3-(3-nitrophenyl)quinoxalin-2(1H)-one]: on human wild-type CFTR [1], the “CFTR activation activity (in words)” value was “reduced activity”.

As to `O=c1c(-c2cccc([N+](=O)[O-])c2)nc2cc(Br)ccc2n1Cc1ccccc1` [2f, 1-Benzyl-6-bromo-3-(3-nitrophenyl)quinoxalin-2(1H)-one], at human wild-type CFTR [1], the “CFTR activation activity (in words)” value was “good activity; also recorded: underperforms by nearly an order of magnitude compared to unsubstituted 1c”.

As to `O=c1c(-c2cccc([N+](=O)[O-])c2)nc2cc(F)c(F)cc2n1Cc1ccccc1` [2g, 1-Benzyl-6,7-difluoro-3-(3-nitrophenyl)quinoxalin-2(1H)-one], at human wild-type CFTR [1], the “CFTR activation activity (in words)” value was “reduced activity”.

On to `Cc1cc2nc(-c3cccc([N+](=O)[O-])c3)c(=O)n(Cc3ccccc3)c2cc1C` [2i, 1-Benzyl-6,7-dimethyl-3-(3-nitrophenyl)quinoxalin-2(1H)-one], for which, at human wild-type CFTR [1], the “CFTR activation activity (in words)” value is recorded as “reduced activity”.

For the molecule `O=c1c(-c2cccc([N+](=O)[O-])c2)nc2ccccc2n1Cc1cccc2ccccc12` [3f, 1-(Naphthalen-1-ylmethyl)-3-(3-nitrophenyl)quinoxalin-2(1H)-one], the “CFTR activation activity (in words)” value on human wild-type CFTR [1] is reported as “significantly reduced activity”.

As to `O=c1c(-c2cccc([N+](=O)[O-])c2)nc2ccccc2n1Cc1ccc2ccccc2c1` [3g, 1-(Naphthalen-2-ylmethyl)-3-(3-nitrophenyl)quinoxalin-2(1H)-one], the “CFTR activation activity (in words)” value on human wild-type CFTR [1] is on record as “significantly reduced activity”.

`O=c1c(-c2cccc([N+](=O)[O-])c2)nc2ccccc2n1Cc1ccccn1` [3h, 3-(3-Nitrophenyl)-1-(pyridin-2-ylmethyl)quinoxalin-2(1H)-one]: the “CFTR activation activity (in words)” value on human wild-type CFTR [1] is listed as “comparable activity”.

With `O=c1c(-c2cccc([N+](=O)[O-])c2)nc2ccccc2n1Cc1ccco1` [3i, 1-(Furan-2-ylmethyl)-3-(3-nitrophenyl)quinoxalin-2(1H)-one], the “CFTR activation activity (in words)” value on human wild-type CFTR [1] is “comparable activity”.

With `O=c1c(-c2cccc([N+](=O)[O-])c2)nc2ccccc2n1Cc1cccs1` [3j, 3-(3-Nitrophenyl)-1-(thiophen-2-ylmethyl)quinoxalin-2(1H)-one], on human wild-type CFTR [1], the “CFTR activation activity (in words)” value is listed as “comparable activity”.

For `Nc1ccc([N+](=O)[O-])cc1-c1nc2ccccc2n(Cc2ccccc2)c1=O` [compound 4], the “Off-target actions or toxicity” value with mice (chronic administration in mice) is recorded as “no apparent off-target actions or toxicity”. Moreover, in the data set with mice, the Metabolism result is given as “rapid metabolism”. Further, in the data set with mice (mice), the Oral bioavailability result is reported as “minimal oral bioavailability”.
